40 compounds from PubChem BioAssay can be followed below.

The structures appear in SMILES notation. Activity calls are given as the source filed them.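 Rule for the calls, unless noted: active = potentiation averaged over duplicate wells exceeding buffer-only control mean by more than 3 SD; inactive = the rest.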

Chain of Potassium voltage-gated channel subfamily KQT member 1 (Homo sapiens) (P51787 whole entry, looked up): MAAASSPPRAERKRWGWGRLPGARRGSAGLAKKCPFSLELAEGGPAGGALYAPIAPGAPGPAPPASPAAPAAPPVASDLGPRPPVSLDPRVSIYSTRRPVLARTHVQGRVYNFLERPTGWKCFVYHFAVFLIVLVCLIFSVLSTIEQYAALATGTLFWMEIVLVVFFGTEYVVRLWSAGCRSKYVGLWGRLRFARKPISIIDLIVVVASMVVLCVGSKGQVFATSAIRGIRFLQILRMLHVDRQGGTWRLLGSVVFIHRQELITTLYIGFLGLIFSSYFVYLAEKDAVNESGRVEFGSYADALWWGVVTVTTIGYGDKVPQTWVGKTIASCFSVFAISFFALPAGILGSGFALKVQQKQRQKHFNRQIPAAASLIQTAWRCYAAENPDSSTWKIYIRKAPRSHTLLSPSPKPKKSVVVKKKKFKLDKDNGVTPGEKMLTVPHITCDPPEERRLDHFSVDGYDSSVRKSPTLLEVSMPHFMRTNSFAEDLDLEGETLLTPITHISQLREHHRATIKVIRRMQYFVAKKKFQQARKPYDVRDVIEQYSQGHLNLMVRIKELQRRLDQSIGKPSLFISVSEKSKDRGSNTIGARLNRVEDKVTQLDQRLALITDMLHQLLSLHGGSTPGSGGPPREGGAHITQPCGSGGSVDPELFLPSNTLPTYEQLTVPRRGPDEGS

Tested on in the first assay: not listed separately
Description: nonspecific flux increase, KCNQ1-free cells – parental CHO cells, counter-screen for KCNQ1 potentiator project (AID 493006;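 active = duplicate-averaged activation above buffer control mean plus 5 SD of those controls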;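 for activation: fluorescence ratio of max minus min over baseline after K+ and Tl+ depolarization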). The conditions noted are these: parental CHO-K1 cells, FluxOR thallium flux, at 10 µM; stronger effect = higher value. The procedure, abridged: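 Material: parental CHO-K1 cells, FluxOR dye-loaded; Also added: Potassium/thallium depolarization pulse; Schedule: overnight 37 °C plating, 90 min dye, 20 min dark compound; Signal: kinetic FluxOR fluorescence, 10 s baseline, 110 s after stimulus.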
For orientation: Counterscreens check selectivity or assay interference.
Consider `Cc1[nH]n(-c2ccc(Cl)cc2)c(=O)c1/C=N/c1nnc(-c2ccccc2)s1`, for which the activation was 678% (active).

On to `CCOC(=O)c1c(C)[nH]c(C(=O)Cn2nnc(-c3ccccc3Cl)n2)c1C`, for which the result was inactive.

As for `COc1ccc(-c2csc(NC(=O)C3=NN(c4ccccc4)C(=O)CC3)n2)cc1`, the result was inactive.

Turning to `Cc1onc(-c2ccccc2)c1C(=O)NC(=S)Nc1sc2c(c1C#N)CCC(C)C2` (stereo unspecified), the activation was 145% (active).

Regarding `CCc1ccc(OCC(=O)Nc2ccc(S(=O)(=O)N3CCOCC3)cc2)cc1`, the outcome was inactive.

As for `C=C[C@@]1(C)CC(=O)[C@]2(O)[C@@]3(C)[C@@H](O)CCC(C)(C)[C@@H]3[C@H](OC(C)=O)[C@H](O)[C@@]2(C)O1`, the outcome was inactive.

`Cc1cc(C(=O)OCC(=O)NCc2ccco2)c(C)n1-c1ccc(F)cc1`: the activation is 283% (active).

As to `COCCCNc1nc2ccccc2nc1NS(=O)(=O)c1cccs1`, the outcome was inactive.

On to `O=C(/C=C/c1ccco1)Nc1scc(-c2ccccc2)c1C(=O)O`, for which the outcome was inactive.

With `COc1ccc(C)cc1N=Nc1ccc(O)c2ncccc12`, the result was inactive.

For `CC1CCN(c2ccccc2NC(=S)NC(=O)c2cccs2)CC1`, the activation was 139% (active).

`COc1ccc2c(c1)cc(C)c1nnc(SCC(=O)N3CCN(C(=O)c4ccco4)CC3)n12`: the outcome was inactive.

Take `O=C(O)c1ccccc1NS(=O)(=O)c1cccc(-n2sc3ccccc3c2=O)c1`: the activation is 154% (active).

Regarding `CC(=O)Oc1c(-c2ccc(Br)o2)oc2ccccc2c1=O`, the activation was 480% (active).

With `Cc1ccc(N=Cc2cc(Br)cc(Cl)c2O)cc1`, the activation is 201% (active).

Turning to `CN(C(=S)NC(=O)c1ccccc1)C1CCCCC1`, the activation was 228% (active).

On to `O=C(Nc1nnc(-c2ccc3c(c2)CCCC3)o1)c1ccc(Cl)cc1Cl`, for which the activation is 374% (active).

Take `CCCC(=O)Nc1cc(Cl)ccc1N1CCN(C(=O)CC)CC1`: the outcome was inactive.

As to `CCCn1c(NC(=O)CN2C(=O)NC3(CCCC3)C2=O)nc2ccccc21`, the outcome was inactive.

Take `C=C(C)CNC(=S)Nc1nc2c(cc1C(=O)OCC)CCCC2`: the activation was 143% (active).

As to `O=C(NC(=S)NCCC1=CCCCC1)c1ccco1`, the activation is 324% (active).

A further assay has as its target Potassium voltage-gated channel subfamily KQT member 1 (Homo sapiens) (UniProt P51787). Briefly: enhancement of KCNQ1 channel thallium flux – FluxOR thallium flux, CHO cells, duplicates, confirmation (AID 493007).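 For outcome: cells depolarized by a potassium plus thallium sulfate stimulus after compound.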 The following applies: KCNQ1 cell line, FluxOR thallium flux fluorescence, at 10 µM; stronger effect = higher value, % of reference activator effect, buffer zero. In outline: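 System: KCNQ1-expressing CHO cell line; technique: kinetic thallium influx fluorescence with FluxOR dye, 10 s baseline, 110 s post-stimulus; timing: dye 90 min then compound 20 min, both at room temperature; controls: buffer-only wells as 0% and R-L3 activator as 100%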
On to `Cn1ccnc1SCC(=O)NC1CC1`, for which the outcome was inactive.

As for `N#CC(c1cccc(Cl)c1)c1ccc2c(C(F)(F)F)cc(C(F)(F)F)nc2n1` (stereo unspecified), the potentiation was 234% (active).

Regarding `Cc1ccc(C)c(NC(=S)NNC(=O)c2csc3c2CCC(C)C3)c1` (stereo unspecified), the potentiation is 116% (active).

As for `CSC(=S)N/N=C/c1ccc(Br)cc1`, the potentiation was 38% (active).

`O=c1sc(N2CCN(c3ccccc3F)CC2)nc2ccsc12`: the outcome was inactive.

As for `C=C1CCN(c2ccc(C(=O)NCc3ccc(C)cc3)cc2[N+](=O)[O-])CC1`, the potentiation is 19.5% (active).

On to `COc1ccc(C)cc1-n1c(C)cc(C=O)c1C`, for which the potentiation was 44% (active).

For `COc1ccc(-n2cc(-c3ccccc3)c3c(=S)nc[nH]c32)cc1`, the potentiation was 38% (active).

`Oc1c(Cl)cc(Cl)c2cccnc12`: the potentiation was 67% (active).

Regarding `CCOC(=O)Cn1c2ccccc2c2nc3ccccc3nc21`, the result was inactive.

Regarding `CCN(CC)C(=S)NC(=O)c1ccc(Cl)cc1Cl`, the potentiation was 50% (active).

Regarding `O=C1NN(c2ccccc2)C(=O)/C1=C\c1cccc(OC(=O)c2cccs2)c1`, the potentiation was 61.5% (active).

On to `COc1ccc(-n2cc(CNC3CCN(C)CC3)c(-c3cccc(F)c3)n2)cc1`, for which the potentiation was 31% (active).

For the compound `Cc1nn(CC2CC2)c(=O)n1-c1ccc(F)cc1`, the outcome was inactive.

Take `Cc1nc(NC(=S)NC(=O)c2cccs2)ccc1Br`: the potentiation was 23.5% (active).

Regarding `COc1cccc2sc(NNC(=O)c3nc4ccccc4s3)nc12`, the potentiation was 191% (active).

As for `CC(C)(C)CC(C)(C)NCC(O)COCCOc1ccc(Br)cc1` (stereo unspecified), the result was inactive.

On to `S=c1sc2c(Cl)ncnc2n1-c1ccccc1`, for which the potentiation is 146% (active).

Turning to `CC(C)C1=NN(C(=O)c2ccccc2)C(O)(C(C)(C)C)C1` (stereo unspecified), the outcome was inactive.

As to `Cc1[nH]n(-c2ccc(Cl)cc2)c(=O)c1/C=N/c1nnc(-c2ccccc2)s1`, the potentiation is 182% (active).

`CCOC(=O)c1c(C)[nH]c(C(=O)Cn2nnc(-c3ccccc3Cl)n2)c1C`: the outcome was inactive.

As for `COc1ccc(-c2csc(NC(=O)C3=NN(c4ccccc4)C(=O)CC3)n2)cc1`, the potentiation was 146% (active).

As to `Cc1onc(-c2ccccc2)c1C(=O)NC(=S)Nc1sc2c(c1C#N)CCC(C)C2` (stereo unspecified), the potentiation is 28% (active).

As for `CCc1ccc(OCC(=O)Nc2ccc(S(=O)(=O)N3CCOCC3)cc2)cc1`, the outcome was inactive.

As for `C=C[C@@]1(C)CC(=O)[C@]2(O)[C@@]3(C)[C@@H](O)CCC(C)(C)[C@@H]3[C@H](OC(C)=O)[C@H](O)[C@@]2(C)O1`, the result was inactive.

Take `Cc1cc(C(=O)OCC(=O)NCc2ccco2)c(C)n1-c1ccc(F)cc1`: the potentiation is 116% (active).

Regarding `COCCCNc1nc2ccccc2nc1NS(=O)(=O)c1cccs1`, the outcome was inactive.

On to `O=C(/C=C/c1ccco1)Nc1scc(-c2ccccc2)c1C(=O)O`, for which the result was inactive.

For `COc1ccc(C)cc1N=Nc1ccc(O)c2ncccc12`, the outcome was inactive.

On to `CC1CCN(c2ccccc2NC(=S)NC(=O)c2cccs2)CC1`, for which the potentiation is 54% (active).

Take `COc1ccc2c(c1)cc(C)c1nnc(SCC(=O)N3CCN(C(=O)c4ccco4)CC3)n12`: the outcome was inactive.

Consider `O=C(O)c1ccccc1NS(=O)(=O)c1cccc(-n2sc3ccccc3c2=O)c1`, for which the potentiation was 18% (active).

For `CC(=O)Oc1c(-c2ccc(Br)o2)oc2ccccc2c1=O`, the potentiation is 109% (active).

On to `Cc1ccc(N=Cc2cc(Br)cc(Cl)c2O)cc1`, for which the potentiation is 19% (active).

Turning to `CN(C(=S)NC(=O)c1ccccc1)C1CCCCC1`, the potentiation is 29% (active).

With `O=C(Nc1nnc(-c2ccc3c(c2)CCCC3)o1)c1ccc(Cl)cc1Cl`, the potentiation was 176% (active).

As for `CCCC(=O)Nc1cc(Cl)ccc1N1CCN(C(=O)CC)CC1`, the outcome was inactive.

For `CCCn1c(NC(=O)CN2C(=O)NC3(CCCC3)C2=O)nc2ccccc21`, the result was inactive.

As to `C=C(C)CNC(=S)Nc1nc2c(cc1C(=O)OCC)CCCC2`, the outcome was inactive.

On to `O=C(NC(=S)NCCC1=CCCCC1)c1ccco1`, for which the potentiation was 97% (active).
